Hits are enriched below; roughly 2% of the tested compounds scored in any of these assays.
FLuc inhib CS = inhibits firefly luciferase, flagging false hits in luciferase inhibition screens; ATPLite firefly luciferase biochemical luminescence, 10 min; inhibition, % at 10 µM; 1.5% of 200,000 active;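 active = inhibition above about 50% when tested at 10 µM, limit read from the data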
Target sequence (P08659 whole entry, looked up): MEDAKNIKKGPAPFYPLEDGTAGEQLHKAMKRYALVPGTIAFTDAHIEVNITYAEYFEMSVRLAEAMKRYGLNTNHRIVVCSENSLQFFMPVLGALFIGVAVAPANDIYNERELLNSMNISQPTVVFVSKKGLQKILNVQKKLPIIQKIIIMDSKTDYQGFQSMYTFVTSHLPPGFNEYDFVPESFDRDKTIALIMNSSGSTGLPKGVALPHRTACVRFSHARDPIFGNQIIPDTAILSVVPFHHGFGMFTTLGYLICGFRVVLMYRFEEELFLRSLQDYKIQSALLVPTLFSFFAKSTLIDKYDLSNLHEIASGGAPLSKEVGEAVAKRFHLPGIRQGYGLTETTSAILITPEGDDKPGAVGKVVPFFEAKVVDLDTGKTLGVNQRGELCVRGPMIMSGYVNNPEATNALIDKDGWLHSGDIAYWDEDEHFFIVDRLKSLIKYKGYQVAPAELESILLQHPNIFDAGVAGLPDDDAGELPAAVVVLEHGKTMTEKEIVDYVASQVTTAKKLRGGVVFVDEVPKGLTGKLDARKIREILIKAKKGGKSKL
PPC-1+TRAIL kill = compounds killing PPC-1 cancer cells with TRAIL present (potentiator screen, no TRAIL-free arm). 0.41% of 220,000 active. cell killing (% activity), % at 4 µM or 5 µM. AID 1443. PPC-1 cells + TRAIL, ATPLite viability luminescence;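 active = cell killing above 50% in the first pass at 4 µM, then a duplicate retest at 5 µM averaging 50% or more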
HSP90 inh = blocks HSP90-mediated luciferase refolding in reticulocyte lysate; Rabbit reticulocyte lysate, luciferase refolding luminescence, 3 h; inhibition, % at 5.6 µM; 0.91% of 290,000 active; AID 1789;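 active = inhibition above the screen-wide mean plus 3 SD, computed separately per campaign, cut at about 16% in these data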;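 note: inhibitors lower the luminescence because luciferase stays unfolded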
C8 TRAIL sens = caspase-8 TRAIL sensitization | inhibition (viability loss, TRAIL sensitization), % at 10 µM | NB7+C8 cells + TRAIL, ATPlite viability luminescence | 1% of 360,000 active | AID 624354;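 active = compounds causing at least 50% loss of cell viability in the single-dose screen, relative to plate controls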
FLuc stim CS = firefly luciferase counter-screen for stimulation assays. AID 1027. activation factor at 10 µM. ATPlite luciferase biochemical, luminescence, 10 min; 0 = ATP-free wells, 1 = DMSO control. 200,000 tested, under 10 active;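 active = luciferase activation factor, scaled between plate controls, of at least 2 with compound at 10 µM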
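assay system = Luciferase/luciferin detection reagent, cell-free biochemical luciferase assay | also added = ATP substrate | times = 10 min post-reagent at room temperature | measured by = luminescence from luciferase reaction | measure = luciferase activation, seen as luminescence increase over controls | benchmarks = low control with PBS replacing ATP, high control enzyme plus ATP without compound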
HSP90 confirm = confirmation of HSP90 inhibitors; shares compounds with HSP90 inh; rabbit reticulocyte lysate, luciferase refolding luminescence, 3 h; inhibition, % at 5.9 µM; 64% of 2,300 active; in the data active = inhibition above about 18%
luciferase ctr = blocks native firefly luciferase in HSP90 counter-screen; shares compounds with HSP90 inh; purified native firefly luciferase, luminescence; inhibition, % at 5.9 µM; 48% of 2,300 active;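 active = inhibition above the mean inhibition of all tested sample wells plus 3 SD, cut at about 10% in these data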
A number is an active result; - = inactive; . = no result given.

SMILES	FLuc inhib CS	PPC-1+TRAIL kill	HSP90 inh	C8 TRAIL sens	FLuc stim CS	HSP90 confirm	luciferase ctr
CN1N=C2c3ccccc3CCC2C1c1ccc(Cl)cc1 (stereo unspecified)	.	-	23	-	.	34	16
Cc1csc(NC(=O)c2ccc3ccccc3n2)n1	.	.	-	-	.	.	.
CCC(=O)C1CCCN(C(=O)c2ccc3nc(-c4cccc(OC)c4)oc3c2)C1 (stereo unspecified)	.	.	25	-	.	32	15
CC(C)Cc1ccc(-c2ccc3nccn3c2)cc1	.	.	.	-	.	.	.
CCN1CCN(Cc2ccc(NC(=O)c3ccc(C)c(NC(=O)c4cccc(-c5cn[nH]c(=O)c5)c4)c3)cc2C(F)(F)F)CC1	.	.	20	-	.	19	-
Cc1c(O)ccc(/C=N/Nc2ncccc2[N+](=O)[O-])c1O	.	.	21	-	.	28	28
Cc1ccc(N=Nc2cc(C)ccc2N)cc1	.	-	26.3	68.6	.	63.1	61.4
Nc1ccc2nc(-c3cccc(-c4nc5ccc(N)cc5[nH]4)c3)[nH]c2c1	.	.	-	-	.	.	.
CC(C)CN1C(=O)N(c2ccc(Cl)cc2)C(C)(O)CC1(C)C (stereo unspecified)	.	.	-	-	.	.	.
Cc1csc(NC(=O)c2ccc(C(=O)Nc3nc(C)cs3)cc2)n1	.	-	-	.	.	.	.
Cc1cccc(C)c1NC(=O)C1(C)CN(S(C)(=O)=O)CC(=O)N1CCc1c[nH]c2ccccc12 (stereo unspecified)	.	.	.	-	.	.	.
Nc1ccc(Cc2ccc(N)c(O)c2)cc1O	-	-	24	-	-	-	-
CCCC(=O)NC(c1ccccc1)c1ccc2cccnc2c1O (stereo unspecified)	.	.	20	-	.	18	-
O=C(CSc1nnc2ccc(-c3ccncc3)nn12)c1cccs1	-	-	65.8	-	-	-	-
CC(C)Cc1cc(C(=O)Nc2sc3c(c2C#N)CCCC3)no1	-	-	-	-	-	.	.
CCCc1sc(N/N=C/c2ccccn2)nc1-c1ccc(F)cc1	-	-	64	-	-	-	-
Cc1ccc(Cn2cnc3c(cnn3-c3ccc(F)cc3)c2=O)cc1	-	-	-	-	-	.	.
Cc1ccc(-c2noc(CCC(=O)NCc3ccco3)n2)cc1	-	-	24	-	-	-	-
O=C(O)c1ccc(-c2ccccc2Cl)o1	.	.	28.1	-	.	30.1	-
NS(=O)(=O)c1ccc(NC(=O)CSc2nnc(-c3ccc(O)cc3)o2)cc1	.	.	-	-	.	.	.
COC(=O)CC1=C(C)C(=O)CC2C(C)(C)CCCC12C (stereo unspecified)	-	-	19	-	-	-	-
Cc1cccc(-n2c(N)cc(=O)nc2SCC(=O)Nc2nnc(CC(C)C)s2)c1	-	-	-	.	-	.	.
Nc1ccc(-c2nc3ccc(-c4nc5ccccc5o4)cc3[nH]2)cc1	-	-	-	-	-	.	.
CCCCN1CC(=O)N2[C@H]3c4ccc(OC)cc4OC[C@@H]3[C@H](C(=O)OCC)[C@]2(C)C1=O	.	.	.	-	.	.	.
COc1ccc(N(C(C)C(=O)Nc2ccc(S(=O)(=O)N3CCCCC3)cc2)S(C)(=O)=O)cc1 (stereo unspecified)	.	.	18	-	.	-	-
SMILES	FLuc inhib CS	PPC-1+TRAIL kill	HSP90 inh	C8 TRAIL sens	FLuc stim CS	HSP90 confirm	luciferase ctr
CC(=O)c1ccc(S(=O)(=O)N2CCN(C(=O)CSc3ccc(F)cc3)CC2)cc1	.	.	24	-	.	-	-
COc1ccc2cc(C#N)c(SCC(=O)N3CCCC3)nc2c1	-	-	-	-	-	.	.
Cc1ccc(C(=O)NC(=S)Nc2cccnc2Cl)cc1	.	.	-	-	.	.	.
Cc1nn(-c2ccccc2)c(C)c1-c1ccccc1O	.	.	-	-	.	.	.
CN(C)c1ccc(C(=S)Nc2ccccc2)cc1	56	-	57	-	-	65	-
Cc1ccc(S(=O)(=O)NC(=O)C2(C)CCN2C(=O)C2CC2)cc1 (stereo unspecified)	.	.	.	-	.	.	.
CC(=O)Nc1ccc2nc(NC(=O)c3ccco3)sc2c1	.	.	-	-	.	.	.
C[C@@H]1CN([C@H](C)CO)C(=O)CCCn2cc(nn2)CO[C@H]1CN(C)S(=O)(=O)c1ccc2ccccc2c1	.	.	.	-	.	.	.
CC(C)CCC(C(=O)O)C(C)CC(=O)Nc1ccn(-c2ccccc2)n1 (stereo unspecified)	.	-	-	-	.	.	.
CCCCc1nnc(NC(=O)CSc2nc(=O)cc(N)n2-c2cccc(C)c2)s1	-	-	33	-	-	-	-
C=CCN=C1NN=C(c2ccc3c(c2)OCCO3)CS1	93.8	-	46.9	-	-	83.0	79.0
COc1cccc(-c2cc(N3CCN(C(=O)c4ccoc4)CC3)n3nc(-c4cccc(Cl)c4)cc3n2)c1	.	.	.	-	.	.	.
O=[N+]([O-])c1cc2oc3c(c2c(C=NCc2ccncc2)c1O)CCCC3	-	-	-	-	-	.	.

Source: PubChem
